This is an account of results in ChEMBL document CHEMBL1123018, “7 alpha-substituted derivatives of androstenedione as inhibitors of estrogen biosynthesis” (J Med Chem, 1985).

Experiment [1] concerns the target T1, Aromatase (Homo sapiens, UniProt P11511).
T1 sequence (P11511 whole entry): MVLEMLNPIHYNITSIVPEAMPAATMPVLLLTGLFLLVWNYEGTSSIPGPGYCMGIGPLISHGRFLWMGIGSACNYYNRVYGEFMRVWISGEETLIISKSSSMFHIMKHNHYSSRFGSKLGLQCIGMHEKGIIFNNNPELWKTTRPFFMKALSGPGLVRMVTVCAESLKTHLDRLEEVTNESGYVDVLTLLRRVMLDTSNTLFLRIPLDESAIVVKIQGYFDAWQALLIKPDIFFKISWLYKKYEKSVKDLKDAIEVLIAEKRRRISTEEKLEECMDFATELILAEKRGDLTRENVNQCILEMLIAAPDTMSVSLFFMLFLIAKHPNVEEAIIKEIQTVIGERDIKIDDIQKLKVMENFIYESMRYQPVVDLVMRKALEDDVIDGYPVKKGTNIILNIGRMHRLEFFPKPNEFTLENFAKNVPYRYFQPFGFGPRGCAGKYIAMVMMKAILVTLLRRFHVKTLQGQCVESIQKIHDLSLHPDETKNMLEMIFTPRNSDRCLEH
The experiment is described as follows: Inhibition of Cytochrome P450 19A1 at 0.25 uM. The procedure, abridged: (§1)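 Aromatase source was lyophilized human placental microsomes, measured by tritiated water release. The substrate was 0.25 μM [1-³H]androstenedione (83% of the tritium in the β position), about 5 times the Km for this enzyme preparation. Inhibitor was tested at 0.25 μM or 1.25 μM with buffer and cofactors for 15 min. Ethyl acetate stopped the reaction.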

Experiment [2] addresses T1, Aromatase. The experiment is described as follows: Inhibition of Cytochrome P450 19A1 at 1.25 uM. The procedure, abridged:
as §1

For the compound `COc1ccc(S[C@@H]2CC3=CC(=O)CC[C@]3(C)[C@H]3CC[C@]4(C)C(=O)CC[C@H]4[C@H]23)cc1`, at Aromatase [1], at 0.25 µM the inhibition was 7.93%. The same compound displayed an inhibition at 1.25 µM at Aromatase [2] of 36.7%.
As for `C[C@]12CCC(=O)C=C1C[C@@H](Sc1ccc(F)cc1)[C@@H]1[C@@H]2CC[C@]2(C)C(=O)CC[C@@H]12`, at Aromatase [1], the inhibition at 0.25 µM amounted to 55.3%. On Aromatase [2], testing at 1.25 µM gave an inhibition of 74.1%.
Turning to `C[C@]12CCC(=O)C=C1C[C@@H](Sc1ccc(Cl)cc1)[C@@H]1[C@@H]2CC[C@]2(C)C(=O)CC[C@@H]12`, on Aromatase [1], 0.25 µM produced 56.5% inhibition. This compound also had an inhibition at 1.25 µM against Aromatase [2] of 83.4%.
For `Cc1ccc(S[C@@H]2CC3=CC(=O)CC[C@]3(C)[C@H]3CC[C@]4(C)C(=O)CC[C@H]4[C@H]23)cc1` the same measures were 7.83% and 24.9%.
Turning to `C[C@]12CCC(=O)C=C1C[C@@H](Sc1ccc(Br)cc1)[C@@H]1[C@@H]2CC[C@]2(C)C(=O)CC[C@@H]12`, at Aromatase [1], testing at 0.25 µM gave an inhibition of 47.3%. The compound also gave an inhibition at 1.25 µM against Aromatase [2] of 80.8%.
Taken in the same sequence, the figures for `C[C@]12CCC(=O)C=C1C[C@@H](SCc1ccccc1)[C@@H]1[C@@H]2CC[C@]2(C)C(=O)CC[C@@H]12` were 33.5% and 69.8%.
Compound `C[C@]12CCC(=O)C=C1C[C@@H](Sc1cccc(N)c1)[C@@H]1[C@@H]2CC[C@]2(C)C(=O)CC[C@@H]12` yielded an inhibition at 0.25 µM against Aromatase [1] of 39.9%. This compound yielded an inhibition at 1.25 µM against Aromatase [2] of 73.3%.
On to `C[C@]12CCC(=O)C=C1C[C@@H](SC1CCCCC1)[C@@H]1[C@@H]2CC[C@]2(C)C(=O)CC[C@@H]12`, for which the inhibition at 0.25 µM against Aromatase [1] came to 18.5%. On Aromatase [2], this compound came in with an inhibition at 1.25 µM of 32.2%.
In the case of `C[C@]12CCC(=O)C=C1C[C@@H](Sc1ccc(N)cc1)[C@@H]1[C@@H]2CC[C@]2(C)C(=O)CC[C@@H]12`, on Aromatase [1], the inhibition at 0.25 µM came to 51.6%. At Aromatase [2], this compound returned an inhibition at 1.25 µM of 85%.
Taken in the same sequence, the figures for `CCN(CC)c1ccc(S[C@@H]2CC3=CC(=O)CC[C@]3(C)[C@H]3CC[C@]4(C)C(=O)CC[C@H]4[C@H]23)cc1` were 11.7% and 53.2%.
With `C[C@]12CCC(=O)C=C1C[C@@H](Sc1ccccc1)[C@@H]1[C@@H]2CC[C@]2(C)C(=O)CC[C@@H]12`, the inhibition at 0.25 µM against Aromatase [1] amounted to 62.7%. The compound also returned an inhibition at 1.25 µM against Aromatase [2] of 66.8%.
Taken in the same sequence, the figures for `CC(=O)c1ccc(S[C@@H]2CC3=CC(=O)CC[C@]3(C)[C@H]3CC[C@]4(C)C(=O)CC[C@H]4[C@H]23)cc1` were 55.7% and 84.4%.
As to `C[C@]12CCC(=O)C=C1C[C@@H](Sc1ccc(I)cc1)[C@@H]1[C@@H]2CC[C@]2(C)C(=O)CC[C@@H]12`, at Aromatase [1], testing at 0.25 µM gave an inhibition of 45%. The inhibition at 1.25 µM on Aromatase [2] amounted to 83.7%.
